# SMARCA2 activ – increases SMARCA2 function in MMTV reporter cells; MG213 cells, MMTV-luciferase reporter, dexamethasone, overnight; actives 1% (n = 370,000); activation, % at 9.1 µM; in the data active = activation above about 7.8%;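 note: 0% = vehicle wells and 100% = reference activator wells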
# COUP-TFII inh – NR2F2 (human) inhibition, primary screen | inhibition, % at 8.6 µM | actives 0.7% (n = 370,000) | AID 686940 | P24468 | HEK293T NGFI-A luciferase reporter, luminescence;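 active = inhibition above a per-plate cutoff, mean inhibition of test wells between control levels plus 3 SD, cut at about 38% in these data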;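 note: cells cotransfected with COUP-TFII expression vector driving the NGFI-A reporter; 0% = median of COUP-TF2 test wells and 100% = reporter-only cells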
# Target sequence (P24468 whole entry, looked up): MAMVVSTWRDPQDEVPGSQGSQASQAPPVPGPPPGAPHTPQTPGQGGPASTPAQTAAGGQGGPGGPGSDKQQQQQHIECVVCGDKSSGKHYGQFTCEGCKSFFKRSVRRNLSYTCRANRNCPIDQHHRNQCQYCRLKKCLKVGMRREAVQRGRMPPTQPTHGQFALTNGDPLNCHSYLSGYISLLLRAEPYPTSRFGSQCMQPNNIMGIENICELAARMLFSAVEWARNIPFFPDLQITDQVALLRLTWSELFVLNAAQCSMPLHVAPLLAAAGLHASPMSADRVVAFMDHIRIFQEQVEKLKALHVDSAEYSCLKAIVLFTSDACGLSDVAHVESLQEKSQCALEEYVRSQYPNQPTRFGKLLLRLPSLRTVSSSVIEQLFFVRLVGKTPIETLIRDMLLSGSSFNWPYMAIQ
# GalR3 antagonist – blocks the human galanin receptor 3. inhibition, % at 3 µM. HEK293 GalR3-CNG cAMP membrane potential fluorescence; galR3 body fused to GalR1 C-terminus. actives 0.44% (n = 360,000). O60755;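 active = inhibition above the screen-wide average plus 3 SD, cut at about 13% in these data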;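 note: forskolin and galanin both at EC90 stimulate the cells; cAMP rise reported by CNG channel membrane potential dye signal; 0% = forskolin plus galanin with DMSO and 100% = forskolin alone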
# NR2E3 ag-1 – activates human photoreceptor nuclear receptor NR2E3. actives 0.12% (n = 320,000). GST-NR2E3/biotin-RetCOR TR-FRET, 1536-well. inhibition of corepressor binding, % at 4.78 µM. Q9Y5X4;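 active = percent inhibition above the cutoff of mean plus 3 SD of all tested compounds, set per screening campaign, cut at about 20% in these data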;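 note: 0% = DMSO wells and 100% = biotin wells as full block of FRET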
#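 Material: NR2E3–RetCOR corepressor complex | Quantity: 1.35 nM GST-tagged NR2E3 final | Schedule: 5 h at 4 °C | Replication: Singlicate compound wells | Reagent: RetCOR corepressor, biotinylated, 7 nM | Controls: Biotin wells as high control, 0.6% DMSO wells as low control | Signal: TR-FRET, Eu(K)-anti-GST donor, streptavidin-D2 acceptor, ex 340, em 617/671 nm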
# NR2E3 ag-2 – agonists of human NR2E3 nuclear receptor. actives 0.35% (n = 360,000). inhibition of corepressor binding, % at 3.98 µM. Q9Y5X4. CHO-S Gal4-NCOR/VP16-NR2E3 two-hybrid, luciferase. AID 602229;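 active = inhibition above the mean of all tested compounds plus 3 SD, cut at about 70% in these data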;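 note: 0% = DMSO with NR2E3 transfected cells and 100% = cells lacking NR2E3 construct; higher means lower luciferase signal from less NR2E3 corepressor binding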
# GalR3 antag conf – GalR3 (human) antagonism, confirmation; shares compounds with GalR3 antagonist; HEK293 GalR3 CNG cAMP biosensor, membrane potential fluorescence; galR3 fused to GalR1 carboxy tail; challenged with forskolin and galanin at EC90; inhibition, % at 3 µM; actives 59% (n = 1,600); AID 652245;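 active = inhibition above the primary screen's cutoff, the mean inhibition of all screened compounds plus 3 SD, cut at about 13% in these data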;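 note: 0% = forskolin plus galanin and 100% = forskolin alone with DMSO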
# CNG parental – acts as nonspecific agonist in parental HEK-CNG cells | shares compounds with GalR3 antagonist | HEK293-CNG parental cells, cAMP membrane potential fluorescence; normalised: DMSO wells 0%, forskolin wells 100% | activation, % at 3 µM | actives 10% (n = 1,600); in the data active = activation above about 1.3%
# * hit, by the source's call; nt = no result given. An excerpt weighted towards active compounds, which were near 2.2% of everything screened.
SMILES,SMARCA2 activ,COUP-TFII inh,GalR3 antagonist,NR2E3 ag-1,NR2E3 ag-2,GalR3 antag conf,CNG parental
O=C(CSC1=NCCS1)N1CCN(c2ccc(Cl)cc2)CC1,-6,36,45*,3,3,46*,0
OC[C@@H]1CN(Cc2ccccc2)C[C@H](n2cnc3c(NC4CC4)ncnc32)O1,-5,3,-3,nt,17,nt,nt
COc1cc(/C=N/N=C(N)N)ccc1OCc1ccc(Cl)cc1,-3,0,92*,1,-118,45*,1.8*
Cc1cccc(C)c1OCCn1nc(C(=O)O)c2ccccc2c1=O,0,-14,16*,6,-9,24*,0
CCN1Cc2nnn(Cc3ccc(C)cc3)c2-c2ccccc2S1(=O)=O,-2,11,nt,nt,nt,nt,nt
O=C(OC1CCOC1=O)c1ccc(N2CCCC2)c([N+](=O)[O-])c1 (centres undefined),-6,4,20*,2,2,2,0
CC1C(=O)CC(c2ccc([N+](=O)[O-])cc2)NC1c1ccc([N+](=O)[O-])cc1 (centres undefined),1,12,18*,-2,-22,17*,0
C[C@H]1C[C@H]2[C@@H]3CCC4=CC(=O)C=C[C@]4(C)[C@@]3(Cl)[C@@H](O)C[C@]2(C)[C@@]1(O)C(=O)CO,-5,-16,-2,5,-4,nt,nt
COc1ccc2cc(C(=O)CS(=O)(=O)c3ccc(Cl)cc3)c(=O)oc2c1,-2,-3,-6,nt,nt,nt,nt
Cc1ccc(-c2cc(C(=O)NN=Cc3cccc(OCc4ccccc4)c3)[nH]n2)cc1C,-3,-48,nt,nt,nt,nt,nt
COCCN(Cc1cccs1)S(=O)(=O)c1ccc(-c2ccc(=O)[nH]n2)s1,-1,-2,26*,0,-58,28*,0
CN1c2ccc(C#CC3CC3)cc2[C@@H]2[C@@H](CCN2C(=O)C2CCOCC2)[C@H]1CO,-3,-20,nt,nt,nt,nt,nt
COc1ccccc1C(=O)Nc1cc2c(cc1C(=O)O)OCCCO2,-4,-5,13*,-2,-31,3,0
CCc1ccc2c(c1)NC(=O)C2(C)Cc1ccccc1 (centres undefined),-3,10,-8,nt,-9,nt,nt
Cc1ccc(N=C2NC(=O)/C(=C/c3cccnc3)S2)cc1C,-6,-6,15*,-1,18,4,0
N=C1/C(=C\c2ccc(-c3cc(Cl)cc(Cl)c3)o2)C(=O)N=C2SC=C(c3ccccc3)N12,-2,-37,13*,3,-9,5,0
NC1=NC[C@H](Cc2ccc(O)cc2)N1CCc1cccc(F)c1,1,-10,nt,0,-5,7,0
COC(=O)c1ccccc1S(=O)(=O)NC(=O)[C@H]1O[C@@H](n2ccc(=O)[nH]c2=O)[C@H](O)[C@@H]1O,-1,-6,-7,nt,nt,nt,nt
COc1cc(NC(=O)COc2cccc(OC)c2)cc(OC)c1,-1,-17,2,5,18,nt,nt
Cc1cc(Cl)ccc1OCCCC(N)=O,-8,-3,3,6,-28,nt,nt
Cc1cc(N2CCN(c3ccccc3)CC2)nc(-c2ccccc2O)n1,3,-1,-4,2,-24,nt,nt
CC(=O)CC[C@H]1CC[C@]2(CCCN(C(=O)c3ccco3)C2)O1,-1,4,nt,nt,nt,nt,nt
N#CC(C#N)C(c1ccsc1)c1c(-c2ccccc2)[nH][nH]c1=O (centres undefined),-1,3,14*,-2,8,17*,2.8*
CCOC(=O)C1CCN(C2CCN(Cc3nc(-c4ccccc4)no3)CC2)CC1,-4,23,13*,3,-5,0,0
Cc1ccc2nc(-c3ccc(NC(=O)CSc4nnc(-c5cc(C)[nH]n5)n4N)cc3)sc2c1,1,-38,nt,nt,nt,nt,nt
SMILES,SMARCA2 activ,COUP-TFII inh,GalR3 antagonist,NR2E3 ag-1,NR2E3 ag-2,GalR3 antag conf,CNG parental
CC(=O)N1c2ccc(S(=O)(=O)N3CCCC(C(=O)Nc4ccc(C)cc4)C3)cc2CC1C (centres undefined),-1,-3,1,nt,-33,nt,nt
N#C/C(=C(/O)COc1ccccc1)c1nc2ccccc2s1,-2,28,-3,-2,-32,nt,nt
CSc1nsc2nc(=O)c(/C=C3\C(C)=Nc4ccccc43)c(N)n12,-2,-21,13*,nt,-60,3,0
CCOC(=O)C1=C(C)NC2=C(C(=O)CCC2)C1c1ccc(O)c(OCC)c1 (centres undefined),1,19,16*,-3,4,24*,0
C1=CC2CC1CC2CN1CCN(Cc2ccccc2)CC1 (centres undefined),-2,-6,nt,3,20,2,1.8*
COc1ccc(CN2CCC(CNC(=O)Nc3ccc(Cl)cc3)CC2)cc1,0,-6,nt,nt,nt,nt,nt
NC(=O)C1CCN(c2nc(-c3ccc4c(c3)CCO4)cs2)CC1,nt,-41,nt,nt,nt,nt,nt
CN(C(=O)c1ccc(S(=O)(=O)c2cccc(Cl)c2)c([N+](=O)[O-])c1)C1CCCCC1,-7,3,22*,9,-14,-2,0
CCn1c2ccccc2c2cc(NC(=O)COC(=O)c3cc(F)cc(F)c3)ccc21,0,-6,nt,nt,nt,nt,nt
COc1cc(C2C3=C(CCCC3=O)Nc3ccc4ncccc4c32)ccc1O (centres undefined),3,-12,15*,3,-41,6,0
NC(=O)NOCc1ccc(Cl)cc1Cl,-3,5,8,2,-12,nt,nt
O=C(CN(Cc1cccs1)C(=O)CSc1nnc(COc2ccccc2)o1)NC1CCCCC1,0,5,13*,10,-5,1,1
Cc1cccc(CCNC(=O)c2ccc(Sc3ccccc3Cl)c([N+](=O)[O-])c2)c1,4,-26,nt,nt,nt,nt,nt
CS(=O)(=O)N1CCN(c2ccccc2NC(=O)c2ccc(Cl)cc2)CC1,-1,15,nt,-1,-17,12,0
CN(C)CCN(Cc1ccccc1)S(=O)(=O)c1ccc(-c2ccc(=O)[nH]n2)s1,0,8,11,1,-7,nt,nt
O=C(CSc1nc2ccccc2o1)Nc1ccc(N2CCOCC2)c(Cl)c1,-3,-14,92*,3,5,109*,0
COC(=O)[C@]12C[C@H](CC(=O)NCc3cccc(C(F)(F)F)c3)C(=O)N(Cc3cccc4ccccc34)C1=C[C@H](COCc1ccccc1)O[C@@H]2C,-5,4,nt,nt,nt,nt,nt
Cc1cc(Cl)c2oc(C(=O)N(C)CCCCN3CCOCC3)c(C)c2c1,0,7,2,7,0,nt,nt
O=S(=O)(c1ccccc1)c1ncc(C(F)(F)F)cc1Cl,-5,-12,15*,nt,17,24*,1
COC(=O)[C@]12CCCCC=C1N(CCc1ccc(OC)c(OC)c1)C(=O)[C@H](CC(=O)NCc1cccc3ccccc13)C2,2,8,-7,nt,nt,nt,nt
O=C(CSc1nc2ccccc2[nH]1)Nc1c(F)c(F)c(F)c(F)c1F,-5,-5,16*,6,4,7,-1
